Results taken from ChEMBL document CHEMBL1629439, “High-throughput identification of antibacterials against methicillin-resistant Staphylococcus aureus (MRSA) and the transglycosylase” (Bioorg Med Chem, 2010).
≈ marks a conversion by molar mass, not a printed value.

Key:
[1] = test system: Staphylococcus aureus; experiment: Antimicrobial activity against Staphylococcus aureus ATCC 29213 after 18 to 24 hrs by alamar blue assay
[2] = test system: Staphylococcus aureus; experiment: Antimicrobial activity against methicillin-resistant Staphylococcus aureus ATCC 33592 after 18 to 24 hrs by alamar blue assay; type: functional; details: Staphylococcus aureus, ATCC 33592; read-out: MIC
Procedure, shortened: (§1)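 Broth microdilution per NCCLS standard, Mueller-Hinton broth, 8-point twofold dilutions; exponentially growing cells at 5 10^5 cells/ml with compound, 18–24 h at 37 C; 20% Alamar blue added, fluorescence read; MIC90 taken as lowest concentration preventing at least 90% growth.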

[3] = test system: Mycolicibacterium smegmatis; experiment: Antimicrobial activity against Mycobacterium smegmatis BCRC 11565 after 18 to 24 hrs by alamar blue assay; type: functional; details: Mycolicibacterium smegmatis, BCRC 11565; read-out: MIC
Procedure, shortened: (§2)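 Broth microdilution per NCCLS in Mueller-Hinton broth, 8-point twofold dilutions, 384-well format. Exponential-phase cells at 5 × 10^5 cells/ml incubated with compound 18–24 h at 37 °C, then 20% Alamar blue added and fluorescence read. MIC90 taken as the lowest concentration preventing at least 90% bacterial growth.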

[4] = test system: Bacillus subtilis; experiment: Antimicrobial activity against Bacillus subtilis ATCC 23857 after 18 to 24 hrs by alamar blue assay; type: functional
Procedure, shortened: as §2

[5] = test system: Serratia marcescens; experiment: Antimicrobial activity against Serratia marcescens ATCC 14756 after 18 to 24 hrs by alamar blue assay; type: functional; details: Serratia marcescens, ATCC 14756; read-out: MIC
Procedure, shortened: as §2

[6] = Inhibition of transglycosylase assessed as inhibition of NBD- labelled lipid II polymerization
Procedure, shortened: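 100 µM NBD-labelled lipid II incubated 30 min with full-length PBP (EC, SA or Mtb) and 10 ng/µl N-acetylmuramidase in 50 mM Tris-HCl pH 8.0, 10 mM MgCl2, 0.1% Triton X-100, 10% DMSO, 15% MeOH. Supernatant run on anion-exchange HPLC with 20 mM–0.5 M ammonium acetate gradient. Inhibition calculated from substrate peak-area percentage. IC50 determined. S. aureus strains share one SA enzyme.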

[7] = test system: Stenotrophomonas maltophilia; experiment: Antimicrobial activity against Stenotrophomonas maltophilia ATCC 13637 after 18 to 24 hrs by alamar blue assay; type: functional; details: Stenotrophomonas maltophilia, ATCC 13637; read-out: MIC
Procedure, shortened: as §2

[8] = test system: Acinetobacter baumannii; experiment: Antimicrobial activity against Acinetobacter baumannii ATCC 49139 after 18 to 24 hrs by alamar blue assay; type: functional; details: Acinetobacter baumannii, ATCC 49139; read-out: MIC
Procedure, shortened: as §2

[9] = test system: Escherichia coli; experiment: Antimicrobial activity against Escherichia coli ATCC […] after 18 to 24 hrs by alamar blue assay; type: functional; details: Escherichia coli; read-out: MIC
Procedure, shortened: as §2

[10] = test system: Staphylococcus aureus; experiment: Antimicrobial activity against oxacillin- and methicillin-resistant Staphylococcus aureus isolate Sa-OXA-R2 after 18 to 24 hrs by alamar blue assay; type: functional
Procedure, shortened: as §1

[11] = test system: Pseudomonas aeruginosa; experiment: Antimicrobial activity against Pseudomonas aeruginosa ATCC 25619 after 18 to 24 hrs by alamar blue assay; type: functional; details: Pseudomonas aeruginosa, ATCC 25619; read-out: MIC
Procedure, shortened: as §2

[12] = test system: Staphylococcus aureus; experiment: Antimicrobial activity against methicillin-resistant Staphylococcus aureus isolate NTUH4722 after 18 to 24 hrs by alamar blue assay; type: functional
Procedure, shortened: as §1

Compound	MIC [1]	MIC [2]	MIC [3]	MIC [4]	MIC [5]	IC90 [6]	MIC [7]	MIC [8]	MIC [9]	MIC [10]	MIC [11]	MIC [12]
Cc1ccc(C(=O)c2cc(NC(=O)c3cc(I)cc(I)c3O)ccc2Cl)cc1	4 µg/mL (≈ 6.48 µM)	4 µg/mL (≈ 6.48 µM)	0.5 µg/mL (≈ 0.81 µM)	< 0.03 µg/mL	16 µg/mL (≈ 25.9 µM)	100 µM	16 µg/mL (≈ 25.9 µM)	16 µg/mL (≈ 25.9 µM)	8 µg/mL (≈ 13 µM)	≤ 0.03 µg/mL	16 µg/mL (≈ 25.9 µM)	≤ 0.03 µg/mL
O=C(Nc1cc(Cl)ccc1Oc1ccc(Cl)c2ccccc12)c1cc(Cl)cc(Br)c1O	8 µg/mL (≈ 14.9 µM)	16 µg/mL (≈ 29.8 µM)	0.5 µg/mL (≈ 0.93 µM)	< 0.03 µg/mL	16 µg/mL (≈ 29.8 µM)	100 µM	16 µg/mL (≈ 29.8 µM)	16 µg/mL (≈ 29.8 µM)	8 µg/mL (≈ 14.9 µM)	≤ 0.03 µg/mL	16 µg/mL (≈ 29.8 µM)	≤ 0.03 µg/mL
O=C(Nc1ccc(Oc2ccc(Cl)cc2)c(Cl)c1)c1cc(Br)cc(Br)c1O	0.5 µg/mL (≈ 0.94 µM)	0.25 µg/mL (≈ 0.47 µM)	0.5 µg/mL (≈ 0.94 µM)	< 0.03 µg/mL	16 µg/mL (≈ 30.1 µM)	100 µM	16 µg/mL (≈ 30.1 µM)	16 µg/mL (≈ 30.1 µM)	8 µg/mL (≈ 15 µM)	0.5 µg/mL (≈ 0.94 µM)	16 µg/mL (≈ 30.1 µM)	0.25 µg/mL (≈ 0.47 µM)
O=C(Nc1ccc(Oc2ccc(Br)c3ccccc23)c(Cl)c1)c1cc(Br)cc(Br)c1O	4 µg/mL (≈ 6.38 µM)	≤ 2 µg/mL	0.5 µg/mL (≈ 0.798 µM)	< 0.03 µg/mL	16 µg/mL (≈ 25.5 µM)	100 µM	16 µg/mL (≈ 25.5 µM)	16 µg/mL (≈ 25.5 µM)	8 µg/mL (≈ 12.8 µM)	≤ 0.03 µg/mL	16 µg/mL (≈ 25.5 µM)	≤ 0.03 µg/mL
O=C(Nc1cc(Cl)cc(C(=O)c2ccc(Cl)cc2)c1Cl)c1cc(Cl)cc(Br)c1O	0.5 µg/mL (≈ 0.936 µM)	0.5 µg/mL (≈ 0.936 µM)	0.5 µg/mL (≈ 0.936 µM)	< 0.03 µg/mL	16 µg/mL (≈ 30 µM)	100 µM	16 µg/mL (≈ 30 µM)	16 µg/mL (≈ 30 µM)	8 µg/mL (≈ 15 µM)	0.5 µg/mL (≈ 0.936 µM)	16 µg/mL (≈ 30 µM)	1 µg/mL (≈ 1.87 µM)
Cc1ccc(C(C)C)c(Oc2ccccc2NC(=O)c2cc(Br)cc(Br)c2O)c1	1 µg/mL (≈ 1.93 µM)	4 µg/mL (≈ 7.7 µM)	0.5 µg/mL (≈ 0.963 µM)	< 0.03 µg/mL	16 µg/mL (≈ 30.8 µM)	50 µM	16 µg/mL (≈ 30.8 µM)	16 µg/mL (≈ 30.8 µM)	8 µg/mL (≈ 15.4 µM)	≤ 0.03 µg/mL	16 µg/mL (≈ 30.8 µM)	≤ 0.03 µg/mL
Cc1ccc(C(C)C)c(Oc2ccc(Cl)cc2NC(=O)c2cc(I)cc(I)c2O)c1	4 µg/mL (≈ 6.18 µM)	0.5 µg/mL (≈ 0.772 µM)	0.5 µg/mL (≈ 0.772 µM)	< 0.03 µg/mL	16 µg/mL (≈ 24.7 µM)	50 µM	16 µg/mL (≈ 24.7 µM)	16 µg/mL (≈ 24.7 µM)	8 µg/mL (≈ 12.4 µM)	≤ 0.03 µg/mL	16 µg/mL (≈ 24.7 µM)	≤ 0.03 µg/mL
O=C(Nc1cc(Cl)ccc1Oc1ccc(Br)c2ccccc12)c1cc(Cl)cc(I)c1O	8 µg/mL (≈ 12.7 µM)	4 µg/mL (≈ 6.36 µM)	0.5 µg/mL (≈ 0.795 µM)	< 0.03 µg/mL	16 µg/mL (≈ 25.4 µM)	100 µM	16 µg/mL (≈ 25.4 µM)	16 µg/mL (≈ 25.4 µM)	8 µg/mL (≈ 12.7 µM)	≤ 0.03 µg/mL	16 µg/mL (≈ 25.4 µM)	≤ 0.03 µg/mL
O=C(c1ccccc1)c1cc(NC(=O)c2cc(Br)cc(Br)c2O)ccc1Cl	1 µg/mL (≈ 1.96 µM)	1 µg/mL (≈ 1.96 µM)	0.5 µg/mL (≈ 0.981 µM)	< 0.03 µg/mL	16 µg/mL (≈ 31.4 µM)	100 µM	16 µg/mL (≈ 31.4 µM)	16 µg/mL (≈ 31.4 µM)	8 µg/mL (≈ 15.7 µM)	1 µg/mL (≈ 1.96 µM)	16 µg/mL (≈ 31.4 µM)	2 µg/mL (≈ 3.92 µM)
O=C(Nc1ccc(Oc2ccc(Cl)c3cccnc23)c(Cl)c1)c1cc(Br)cc(Br)c1O	16 µg/mL (≈ 27.4 µM)	32 µg/mL (≈ 54.9 µM)	0.5 µg/mL (≈ 0.858 µM)	< 0.03 µg/mL	16 µg/mL (≈ 27.4 µM)	100 µM	16 µg/mL (≈ 27.4 µM)	16 µg/mL (≈ 27.4 µM)	8 µg/mL (≈ 13.7 µM)	≤ 0.03 µg/mL	16 µg/mL (≈ 27.4 µM)	≤ 0.03 µg/mL
Cc1ccc(C(C)C)cc1Oc1ccc(Cl)cc1NC(=O)c1cc(Cl)cc(Br)c1O	1 µg/mL (≈ 1.96 µM)	0.5 µg/mL (≈ 0.982 µM)	0.5 µg/mL (≈ 0.982 µM)	< 0.03 µg/mL	16 µg/mL (≈ 31.4 µM)	50 µM	16 µg/mL (≈ 31.4 µM)	16 µg/mL (≈ 31.4 µM)	8 µg/mL (≈ 15.7 µM)	≤ 0.03 µg/mL	16 µg/mL (≈ 31.4 µM)	≤ 0.03 µg/mL
O=C(Nc1ccc(Oc2ccc3ccccc3c2Cl)c(Cl)c1)c1cc(Br)cc(Br)c1O	≤ 2 µg/mL	≤ 2 µg/mL	0.5 µg/mL (≈ 0.859 µM)	< 0.03 µg/mL	16 µg/mL (≈ 27.5 µM)	100 µM	16 µg/mL (≈ 27.5 µM)	16 µg/mL (≈ 27.5 µM)	8 µg/mL (≈ 13.7 µM)	≤ 0.03 µg/mL	16 µg/mL (≈ 27.5 µM)	≤ 0.03 µg/mL
O=C(Nc1ccc(Oc2cc3ccccc3cc2Cl)c(Cl)c1)c1cc(Cl)cc(I)c1O	4 µg/mL (≈ 6.84 µM)	≤ 2 µg/mL	0.5 µg/mL (≈ 0.855 µM)	< 0.03 µg/mL	16 µg/mL (≈ 27.4 µM)	> 100 µM	16 µg/mL (≈ 27.4 µM)	16 µg/mL (≈ 27.4 µM)	8 µg/mL (≈ 13.7 µM)	≤ 0.03 µg/mL	16 µg/mL (≈ 27.4 µM)	≤ 0.03 µg/mL
